Results from different studies.
Each line is one published result; the experiments were not run side by side.
Target: Serine/threonine-protein kinase PLK1 (PLK1, Homo sapiens, UniProt P53350)

With `COc1ccc2oc(-c3ccc4nc(N)oc4c3)c/c(=N\c3ccccc3NC(=O)CCN)c2c1` the remaining binding was 98% (binding; 1 µM).
The inhibition of `C=CC(=O)N1CCC([C@@H]2CCNc3c(C(N)=O)c(-c4ccc(Oc5ccccc5)cc4)nn32)CC1` is reported as 31% (enzyme activity; inhibitor; 1 µM).
`N#Cc1ccc(NC(=O)Nc2ccccc2)cc1` gave a remaining binding of 93% (cell-free assay; competition with immobilised ligand; 25 µM).
The inhibition of `CC#CC(=O)N1CCC[C@H]1c1nc(-c2ccc(C(=O)Nc3ccccn3)cc2)c2c(N)nccn12` is reported as 36% (enzyme activity; inhibitor; 1 µM).
`Cc1ccc(NC(=O)c2ccnc(C(F)(F)F)c2)cc1-c1cc(OCCO)nc(N2CCOCC2)c1` gave a remaining binding of 94% (binding; 1 µM).
The remaining binding of `CCCCC(=O)Nc1ccc(-c2ccc3ncn(CCC)c(=O)c3c2)cn1` is reported as 100% (binding; competition with immobilised ligand; 0.5 µM).
The remaining binding of `COc1ccc2[nH]c3c4[nH]c5ccc(OC)cc5c4c4c(c3c2c1)C(=O)NC4=O` is reported as 90% (binding; 1 µM).
`C1=C/COCc2cc(ccc2OCCN2CCCC2)Nc2nccc(n2)-c2cccc(c2)COC/1` has a remaining binding of 100% (binding; 0.1 µM).
